Data as given in ChEMBL document CHEMBL4325842, “Design, synthesis, and biological evaluation of novel aminopyrimidinylisoindolines as AXL kinase inhibitors” (Bioorg Med Chem Lett, 2018).

Assays:
U-87 MG = test: Antiproliferative activity against human U87MG cells after 2 days by spectrophotometric analysis; assay type: functional, U-87MG ATCC; conditions: 48 h
[1] = target: Tyrosine-protein kinase ABL1 (Homo sapiens) (UniProt P00519); test: Inhibition of human ABL1 at 10 uM using EAIYAAPFAKKK as substrate by [gamma-33P]-ATP assay relative to control
Method in brief: (§1)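 Commercial kinase panel screen at a single concentration of 10 μM. % inhibition was calculated as 100 minus % activity.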

[2] = target: Activated CDC42 kinase 1 (Homo sapiens) (UniProt Q07912); test: Inhibition of human ACK1 at 10 uM using EAIYAAPFAKKK as substrate by [gamma-33P]-ATP assay relative to control; method in brief: as §1
[3] = target: RAC-alpha serine/threonine-protein kinase (Homo sapiens) (UniProt P31749); test: Inhibition of human AKT1 at 10 uM using KGSGSGRPRTSSFAEG as substrate by [gamma-33P]-ATP assay relative to control; method in brief: as §1
[4] = target: Serine/threonine-protein kinase B-raf (Homo sapiens) (UniProt P15056); test: Inhibition of human BRAF at 10 uM using MEK1 (K97R) as substrate by [gamma-33P]-ATP assay relative to control; method in brief: as §1
[5] = target: Mast/stem cell growth factor receptor Kit (Homo sapiens) (UniProt P10721); test: Inhibition of human c-KIT at 10 uM using poly[Glu:Tyr] (4:1) as substrate by [gamma-33P]-ATP assay relative to control
Method in brief: (§2)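 Kinase-panel profiling (50 oncogenic kinases) run by an outside contract service. The test compound was tested at a single concentration of 10 μM. Percent inhibition was calculated as 100 minus % remaining activity.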

[6] = target: Proto-oncogene tyrosine-protein kinase Src (Homo sapiens) (UniProt P12931); test: Inhibition of human c-SRC at 10 uM using poly[Glu:Tyr] (4:1) as substrate by [gamma-33P]-ATP assay relative to control; method in brief: as §2
[7] = target: Cyclin-dependent kinase 1/cyclin B1 (Homo sapiens) (UniProt P06493+P14635); test: Inhibition of human CDK1/cyclinB at 10 uM using Histone H1 as substrate by [gamma-33P]-ATP assay relative to control; assay type: protein-complex assay; method in brief: as §1
[8] = target: Tyrosine-protein kinase Lyn (Homo sapiens) (UniProt P07948); test: Inhibition of human LYN at 10 uM using poly[Glu:Tyr] (4:1) as substrate by [gamma-33P]-ATP assay relative to control; method in brief: as §1
[9] = target: Tyrosine-protein kinase Mer (Homo sapiens) (UniProt Q12866); test: Inhibition of human MER at 10 uM using poly[Glu:Tyr] (4:1) as substrate by [gamma-33P]-ATP assay relative to control; method in brief: as §1
[10] = target: Serine/threonine-protein kinase 26 (Homo sapiens) (UniProt Q9P289); test: Inhibition of human MST4 at 10 uM using MBP as substrate by [gamma-33P]-ATP assay relative to control; method in brief: as §1
[11] = target: Serine/threonine-protein kinase PAK 4 (Homo sapiens) (UniProt O96013); test: Inhibition of human PAK4 at 10 uM using RRRLSFAEPG as substrate by [gamma-33P]-ATP assay relative to control; method in brief: as §2
[12] = target: Serine/threonine-protein kinase pim-1 (Homo sapiens) (UniProt P11309); test: Inhibition of human PIM1 at 10 uM using KKRNRTLTK as substrate by [gamma-33P]-ATP assay relative to control; method in brief: as §2
[13] = target: Death-associated protein kinase 1 (Homo sapiens) (UniProt P53355); test: Inhibition of human DAPK1 at 10 uM using KKLNRTLSFAEPG as substrate by [gamma-33P]-ATP assay relative to control; method in brief: as §1
[14] = target: Epidermal growth factor receptor (Homo sapiens) (UniProt P00533); test: Inhibition of human EGFR at 10 uM using poly[Glu:Tyr] (4:1) as substrate by [gamma-33P]-ATP assay relative to control; method in brief: as §1
[15] = target: Ephrin type-A receptor 1 (Homo sapiens) (UniProt P21709); test: Inhibition of human EPHA1 at 10 uM using poly[Glu:Tyr] (4:1) as substrate by [gamma-33P]-ATP assay relative to control; method in brief: as §1
Focal adhesion kinase 1 = Focal adhesion kinase 1 (Homo sapiens, UniProt Q05397); test: Inhibition of human FAK at 10 uM using poly[Glu:Tyr] (4:1) as substrate by [gamma-33P]-ATP assay relative to control; method in brief: as §1
[16] = target: Fibroblast growth factor receptor 1 (Homo sapiens) (UniProt P11362); test: Inhibition of human FGFR1 at 10 uM using KKKSPGEYVNIEFG as substrate by [gamma-33P]-ATP assay relative to control; method in brief: as §1
[17] = target: Tyrosine-protein kinase Fgr (Homo sapiens) (UniProt P09769); test: Inhibition of human FGR at 10 uM using poly[Glu:Tyr] (4:1) as substrate by [gamma-33P]-ATP assay relative to control; method in brief: as §1
[18] = target: Tyrosine-protein kinase Fyn (Homo sapiens) (UniProt P06241); test: Inhibition of human FYN at 10 uM using poly[Glu:Tyr] (4:1) as substrate by [gamma-33P]-ATP assay relative to control; method in brief: as §1
[19] = target: Homeodomain-interacting protein kinase 1 (Homo sapiens) (UniProt Q86Z02); test: Inhibition of human HIPK1 at 10 uM using MBP as substrate by [gamma-33P]-ATP assay relative to control; method in brief: as §1
[20] = target: Proto-oncogene tyrosine-protein kinase receptor Ret (Homo sapiens) (UniProt P07949); test: Inhibition of human RET at 10 uM using MEK1 (K97R) as substrate by [gamma-33P]-ATP assay relative to control; method in brief: as §2
[21] = target: Tyrosine-protein kinase SYK (Homo sapiens, UniProt P43405); test: Inhibition of human SYK at 10 uM using poly[Glu:Tyr] (4:1) as substrate by [gamma-33P]-ATP assay relative to control; method in brief: as §2
[22] = target: Angiopoietin-1 receptor (Homo sapiens) (UniProt Q02763); test: Inhibition of human TIE2 at 10 uM using poly[Glu:Tyr] (4:1) as substrate by [gamma-33P]-ATP assay relative to control; method in brief: as §2
[23] = target: Tyrosine-protein kinase receptor TYRO3 (Homo sapiens) (UniProt Q06418); test: Inhibition of human TYRO3 at 10 uM using poly[Glu:Tyr] (4:1) as substrate by [gamma-33P]-ATP assay relative to control; method in brief: as §2
[24] = target: Tyrosine-protein kinase Yes (Homo sapiens) (UniProt P07947); test: Inhibition of human YES at 10 uM using poly[Glu:Tyr] (4:1) as substrate by [gamma-33P]-ATP assay relative to control; method in brief: as §2
NOMO-1 = test: Antiproliferative activity against human NOMO1 cells after 2 days by spectrophotometric analysis; assay type: functional; conditions: NOMO-1, 48 h
MV4-11 = test: Antiproliferative activity against human MV4-11 cells after 2 days by spectrophotometric analysis; assay type: functional; conditions: MV4-11, 48 h
PANC-1 = test: Antiproliferative activity against human PANC1 cells after 2 days by spectrophotometric analysis; assay type: functional; conditions: PANC-1, 48 h
HCT-116 = test: Antiproliferative activity against human HCT116 cells after 2 days by spectrophotometric analysis; assay type: functional; conditions: HCT-116, 48 h

Sequence of Proto-oncogene tyrosine-protein kinase Src (Homo sapiens) (P12931 2-536 limits assumed): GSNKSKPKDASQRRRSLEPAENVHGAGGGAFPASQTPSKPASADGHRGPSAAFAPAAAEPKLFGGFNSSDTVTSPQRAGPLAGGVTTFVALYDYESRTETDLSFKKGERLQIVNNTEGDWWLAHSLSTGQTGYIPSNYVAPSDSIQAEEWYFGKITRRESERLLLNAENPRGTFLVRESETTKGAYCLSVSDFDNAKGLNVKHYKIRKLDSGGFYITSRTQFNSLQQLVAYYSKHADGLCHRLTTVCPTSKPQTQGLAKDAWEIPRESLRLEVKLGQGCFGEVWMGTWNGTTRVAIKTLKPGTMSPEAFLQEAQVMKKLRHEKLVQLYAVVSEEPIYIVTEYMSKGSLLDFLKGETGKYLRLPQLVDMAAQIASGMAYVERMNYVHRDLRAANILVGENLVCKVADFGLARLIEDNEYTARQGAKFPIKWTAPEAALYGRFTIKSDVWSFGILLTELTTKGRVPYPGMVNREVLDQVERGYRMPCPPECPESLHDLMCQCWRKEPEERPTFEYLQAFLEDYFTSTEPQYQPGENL
Sequence of Tyrosine-protein kinase Fgr (Homo sapiens) (P09769 2-529 limits assumed): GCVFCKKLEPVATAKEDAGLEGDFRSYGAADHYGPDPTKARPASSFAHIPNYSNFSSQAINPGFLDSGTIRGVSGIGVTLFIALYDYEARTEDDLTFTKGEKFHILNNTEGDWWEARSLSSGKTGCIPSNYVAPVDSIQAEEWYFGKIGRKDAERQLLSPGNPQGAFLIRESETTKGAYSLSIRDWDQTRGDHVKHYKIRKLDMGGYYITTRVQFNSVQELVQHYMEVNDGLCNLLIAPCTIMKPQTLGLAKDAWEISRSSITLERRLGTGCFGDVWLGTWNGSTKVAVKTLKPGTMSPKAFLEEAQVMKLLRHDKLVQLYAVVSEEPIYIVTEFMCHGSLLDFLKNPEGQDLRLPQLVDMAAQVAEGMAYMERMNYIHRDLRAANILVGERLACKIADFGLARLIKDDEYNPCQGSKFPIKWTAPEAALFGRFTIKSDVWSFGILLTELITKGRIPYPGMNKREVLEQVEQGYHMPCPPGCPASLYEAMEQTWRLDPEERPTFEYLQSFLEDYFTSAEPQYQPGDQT
Sequence of Fibroblast growth factor receptor 1 (Homo sapiens) (P11362 22-822 limits assumed): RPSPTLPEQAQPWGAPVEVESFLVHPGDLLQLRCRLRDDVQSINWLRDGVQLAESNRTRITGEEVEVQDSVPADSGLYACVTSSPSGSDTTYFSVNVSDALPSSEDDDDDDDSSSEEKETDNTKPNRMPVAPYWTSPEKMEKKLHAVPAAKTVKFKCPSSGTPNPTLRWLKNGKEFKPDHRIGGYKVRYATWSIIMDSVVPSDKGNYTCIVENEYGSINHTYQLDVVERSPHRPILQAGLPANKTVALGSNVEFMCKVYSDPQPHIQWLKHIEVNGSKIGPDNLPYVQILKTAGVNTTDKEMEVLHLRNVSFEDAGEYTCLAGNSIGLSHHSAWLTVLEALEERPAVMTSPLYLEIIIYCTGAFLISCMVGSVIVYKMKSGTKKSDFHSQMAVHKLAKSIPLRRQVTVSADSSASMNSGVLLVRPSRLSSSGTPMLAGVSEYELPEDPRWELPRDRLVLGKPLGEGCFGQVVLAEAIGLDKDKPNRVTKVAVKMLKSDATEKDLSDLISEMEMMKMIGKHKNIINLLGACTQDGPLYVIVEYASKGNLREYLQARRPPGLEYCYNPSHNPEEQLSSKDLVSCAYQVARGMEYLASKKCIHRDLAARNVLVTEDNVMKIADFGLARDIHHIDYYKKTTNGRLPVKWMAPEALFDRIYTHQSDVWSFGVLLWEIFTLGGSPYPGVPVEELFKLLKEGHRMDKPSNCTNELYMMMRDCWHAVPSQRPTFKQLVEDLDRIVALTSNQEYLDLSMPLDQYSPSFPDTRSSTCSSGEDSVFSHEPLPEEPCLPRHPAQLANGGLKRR
Sequence of Tyrosine-protein kinase Lyn (Homo sapiens) (P07948 2-512 limits assumed): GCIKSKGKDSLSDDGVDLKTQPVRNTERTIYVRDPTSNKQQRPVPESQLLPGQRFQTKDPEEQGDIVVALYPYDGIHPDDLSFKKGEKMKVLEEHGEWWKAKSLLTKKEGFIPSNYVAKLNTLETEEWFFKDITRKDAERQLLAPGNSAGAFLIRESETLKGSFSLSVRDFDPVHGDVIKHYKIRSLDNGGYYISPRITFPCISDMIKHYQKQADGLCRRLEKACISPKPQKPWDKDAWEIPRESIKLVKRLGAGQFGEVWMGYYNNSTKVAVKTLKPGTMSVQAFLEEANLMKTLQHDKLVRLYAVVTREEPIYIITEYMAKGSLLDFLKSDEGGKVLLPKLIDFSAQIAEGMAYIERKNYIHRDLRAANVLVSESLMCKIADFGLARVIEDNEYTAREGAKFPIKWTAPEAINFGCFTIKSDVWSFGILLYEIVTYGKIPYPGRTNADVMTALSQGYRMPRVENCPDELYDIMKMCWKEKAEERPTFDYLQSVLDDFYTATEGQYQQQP
Sequence of Tyrosine-protein kinase Mer (Homo sapiens) (Q12866 whole entry): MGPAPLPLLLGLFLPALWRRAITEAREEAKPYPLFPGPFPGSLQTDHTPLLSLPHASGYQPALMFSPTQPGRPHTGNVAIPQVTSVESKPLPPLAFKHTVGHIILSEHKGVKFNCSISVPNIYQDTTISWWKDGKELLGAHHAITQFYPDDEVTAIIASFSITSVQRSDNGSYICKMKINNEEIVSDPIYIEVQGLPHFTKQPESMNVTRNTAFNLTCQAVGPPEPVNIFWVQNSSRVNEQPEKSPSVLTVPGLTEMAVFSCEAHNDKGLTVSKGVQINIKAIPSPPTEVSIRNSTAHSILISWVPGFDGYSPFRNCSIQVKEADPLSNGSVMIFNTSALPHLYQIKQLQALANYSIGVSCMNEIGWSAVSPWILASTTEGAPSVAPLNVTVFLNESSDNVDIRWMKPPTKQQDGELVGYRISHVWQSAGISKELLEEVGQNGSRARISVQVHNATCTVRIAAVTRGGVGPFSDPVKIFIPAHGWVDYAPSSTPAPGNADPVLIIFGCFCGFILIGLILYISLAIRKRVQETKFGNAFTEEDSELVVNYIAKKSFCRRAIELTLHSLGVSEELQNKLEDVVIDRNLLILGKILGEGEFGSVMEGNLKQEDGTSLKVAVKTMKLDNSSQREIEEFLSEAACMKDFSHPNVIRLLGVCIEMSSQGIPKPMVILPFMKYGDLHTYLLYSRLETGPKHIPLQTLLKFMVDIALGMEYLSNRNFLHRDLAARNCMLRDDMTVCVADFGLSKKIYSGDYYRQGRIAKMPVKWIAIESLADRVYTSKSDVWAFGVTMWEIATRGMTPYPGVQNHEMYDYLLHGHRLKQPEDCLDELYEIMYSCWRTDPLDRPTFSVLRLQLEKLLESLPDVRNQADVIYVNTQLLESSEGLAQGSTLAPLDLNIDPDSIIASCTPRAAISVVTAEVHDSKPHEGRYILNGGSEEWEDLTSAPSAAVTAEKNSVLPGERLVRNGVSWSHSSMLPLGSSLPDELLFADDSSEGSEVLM
Sequence of Epidermal growth factor receptor (Homo sapiens) (P00533 whole entry): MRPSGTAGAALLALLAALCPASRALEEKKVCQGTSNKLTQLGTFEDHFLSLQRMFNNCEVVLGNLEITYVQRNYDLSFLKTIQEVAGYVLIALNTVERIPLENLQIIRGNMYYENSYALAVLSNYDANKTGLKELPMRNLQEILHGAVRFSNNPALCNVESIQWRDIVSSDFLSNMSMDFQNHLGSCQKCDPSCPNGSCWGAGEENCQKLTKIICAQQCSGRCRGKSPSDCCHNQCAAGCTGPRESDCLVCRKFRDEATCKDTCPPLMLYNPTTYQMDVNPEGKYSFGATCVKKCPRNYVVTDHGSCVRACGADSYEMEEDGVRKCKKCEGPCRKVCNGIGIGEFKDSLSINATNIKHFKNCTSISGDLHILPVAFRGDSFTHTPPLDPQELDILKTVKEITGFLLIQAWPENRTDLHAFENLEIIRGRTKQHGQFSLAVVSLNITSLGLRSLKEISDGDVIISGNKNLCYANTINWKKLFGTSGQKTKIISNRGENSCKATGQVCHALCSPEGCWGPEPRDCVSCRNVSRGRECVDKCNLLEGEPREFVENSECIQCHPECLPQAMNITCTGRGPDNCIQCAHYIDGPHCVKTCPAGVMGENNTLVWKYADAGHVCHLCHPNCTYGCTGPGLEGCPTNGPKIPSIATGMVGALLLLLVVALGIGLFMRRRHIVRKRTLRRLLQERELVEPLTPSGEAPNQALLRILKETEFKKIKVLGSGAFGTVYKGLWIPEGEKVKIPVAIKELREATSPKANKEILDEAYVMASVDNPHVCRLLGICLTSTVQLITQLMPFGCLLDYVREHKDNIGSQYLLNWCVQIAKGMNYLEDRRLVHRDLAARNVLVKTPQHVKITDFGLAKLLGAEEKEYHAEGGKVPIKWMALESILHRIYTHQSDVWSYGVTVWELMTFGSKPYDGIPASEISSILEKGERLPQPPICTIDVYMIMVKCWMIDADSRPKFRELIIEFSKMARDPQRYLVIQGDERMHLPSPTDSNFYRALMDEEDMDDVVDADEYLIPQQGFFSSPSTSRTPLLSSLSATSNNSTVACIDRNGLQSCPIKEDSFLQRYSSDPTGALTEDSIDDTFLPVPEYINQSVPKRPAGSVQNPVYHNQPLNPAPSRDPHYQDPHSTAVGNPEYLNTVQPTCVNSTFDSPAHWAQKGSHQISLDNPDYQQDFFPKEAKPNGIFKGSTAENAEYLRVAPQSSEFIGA
Sequence of Serine/threonine-protein kinase 26 (Homo sapiens) (Q9P289 2-416 limits assumed): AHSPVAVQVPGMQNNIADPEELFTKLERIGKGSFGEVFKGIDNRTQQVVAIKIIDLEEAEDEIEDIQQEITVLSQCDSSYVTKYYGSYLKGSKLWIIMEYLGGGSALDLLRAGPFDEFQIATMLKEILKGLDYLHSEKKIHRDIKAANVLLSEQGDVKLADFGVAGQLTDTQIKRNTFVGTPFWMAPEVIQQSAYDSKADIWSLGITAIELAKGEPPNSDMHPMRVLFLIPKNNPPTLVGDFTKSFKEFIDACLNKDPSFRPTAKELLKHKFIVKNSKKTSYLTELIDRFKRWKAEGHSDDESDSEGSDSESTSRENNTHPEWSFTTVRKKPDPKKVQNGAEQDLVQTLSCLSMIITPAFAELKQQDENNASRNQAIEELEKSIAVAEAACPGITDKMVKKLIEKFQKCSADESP

CC(=O)N1CCN(c2ccc(Nc3ncc(C(F)(F)F)c(N4Cc5cccc(N(C)S(C)(=O)=O)c5C4)n3)cc2)CC1
GI50 (U-87 MG): 22100 nM | inhibition [1]: 63.1% | inhibition [2]: 91.1% | inhibition [3]: -3.6% | inhibition [4]: 6.7% | inhibition [5]: 17.8% | inhibition [6]: 88.2% | inhibition [7]: 20.5% | inhibition [8]: 69.1% | inhibition [9]: 90.6% | inhibition [10]: 25.3% | inhibition [11]: 16.2% | inhibition [12]: 9.8% | inhibition [13]: 42.2% | inhibition [14]: 2% | inhibition [15]: 13.1% | inhibition (Focal adhesion kinase 1): 96.4% | inhibition [16]: 26% | inhibition [17]: 80.6% | inhibition [18]: 62.2% | inhibition [19]: 83.8% | inhibition [20]: 85.2% | inhibition [21]: 95.3% | inhibition [22]: 65.4% | inhibition [23]: 87.7% | inhibition [24]: 90.5% | GI50 (NOMO-1): 3800 nM | GI50 (MV4-11): 100 nM | GI50 (PANC-1): 430 nM | GI50 (HCT-116): 420 nM
